Calls of active or inactive are those of the source. The calls are words filed in the database; no cut-off is given here.
Assays:
Acetylcholinesterase = Acetylcholinesterase (Electrophorus electricus, UniProt O42275); assay: Inhibition of electric eel AChE using acetylthiocholine iodide as substrate preincubated for 5 mins followed by substrate addition measured after 5 mins by Ellman's method
Cholinesterase = Cholinesterase (Equus caballus, UniProt P81908); assay: Inhibition of equine serum BChE using butyrylthiocholine iodide as substrate preincubated for 5 mins followed by substrate addition measured after 5 mins by Ellman's method
Outline: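 Ellman's method with equine serum BChE and butyrylthiocholine iodide; DTNB read-out at 412 nm, 25 °C. Phosphate buffer pH 8.0. At least five concentrations (normally 10^-4 to 10^-9 M), each in triplicate, to build the inhibition curve. Data are means of at least three determinations.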

[1] = Selectivity ratio of IC50 for electric eel AChE to IC50 for equine serum BChE
Outline: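 AChE is electric eel Type VI-S with acetylthiocholine; BChE is equine serum with butyrylthiocholine. At least five concentrations, each in triplicate. Ratio = IC50(AChE)/IC50(BChE).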

[2] = target: Amyloid-beta precursor protein (Homo sapiens) (UniProt P05067); assay: Inhibition of amyloid beta (1 to 42) aggregation (unknown origin) at 5 uM after 1 hr by thioflavin T fluorescence assay
Outline: (§1)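 Aβ42 stock (200 µM in DMSO) centrifuged 12,000 rpm for 10 min; supernatant used. Compound (2 µL of 0.2–4.0 mM DMSO stock) and 2 µL Aβ42 stock added to 76 µL PBS pH 7.4, incubated 1 h at room temperature. 80 µL of 5 µM ThT in 50 mM glycine-NaOH pH 8.5 then added; fluorescence read at excitation 430 nm, emission 488 nm.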

[3] = target: Amyloid-beta precursor protein (Homo sapiens) (UniProt P05067); assay: Inhibition of amyloid beta (1 to 42) aggregation (unknown origin) after 1 hr by thioflavin T fluorescence assay; outline: as §1

Chain of Cholinesterase (P81908 whole entry): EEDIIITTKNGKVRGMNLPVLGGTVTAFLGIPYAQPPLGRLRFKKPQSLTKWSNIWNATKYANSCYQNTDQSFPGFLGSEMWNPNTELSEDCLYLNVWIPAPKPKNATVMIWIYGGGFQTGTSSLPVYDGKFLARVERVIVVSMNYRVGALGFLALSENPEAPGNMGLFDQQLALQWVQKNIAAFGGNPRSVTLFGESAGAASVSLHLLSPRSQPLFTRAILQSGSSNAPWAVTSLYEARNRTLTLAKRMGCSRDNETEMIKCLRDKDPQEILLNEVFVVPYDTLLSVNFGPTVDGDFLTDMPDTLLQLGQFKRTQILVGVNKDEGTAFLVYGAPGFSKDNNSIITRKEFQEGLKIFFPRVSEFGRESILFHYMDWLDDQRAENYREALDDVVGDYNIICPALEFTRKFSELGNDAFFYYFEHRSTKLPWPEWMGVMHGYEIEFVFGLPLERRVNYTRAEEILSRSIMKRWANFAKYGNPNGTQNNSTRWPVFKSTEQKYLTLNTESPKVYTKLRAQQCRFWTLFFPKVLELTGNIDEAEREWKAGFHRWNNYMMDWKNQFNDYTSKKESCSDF
Chain of Acetylcholinesterase (O42275 whole entry): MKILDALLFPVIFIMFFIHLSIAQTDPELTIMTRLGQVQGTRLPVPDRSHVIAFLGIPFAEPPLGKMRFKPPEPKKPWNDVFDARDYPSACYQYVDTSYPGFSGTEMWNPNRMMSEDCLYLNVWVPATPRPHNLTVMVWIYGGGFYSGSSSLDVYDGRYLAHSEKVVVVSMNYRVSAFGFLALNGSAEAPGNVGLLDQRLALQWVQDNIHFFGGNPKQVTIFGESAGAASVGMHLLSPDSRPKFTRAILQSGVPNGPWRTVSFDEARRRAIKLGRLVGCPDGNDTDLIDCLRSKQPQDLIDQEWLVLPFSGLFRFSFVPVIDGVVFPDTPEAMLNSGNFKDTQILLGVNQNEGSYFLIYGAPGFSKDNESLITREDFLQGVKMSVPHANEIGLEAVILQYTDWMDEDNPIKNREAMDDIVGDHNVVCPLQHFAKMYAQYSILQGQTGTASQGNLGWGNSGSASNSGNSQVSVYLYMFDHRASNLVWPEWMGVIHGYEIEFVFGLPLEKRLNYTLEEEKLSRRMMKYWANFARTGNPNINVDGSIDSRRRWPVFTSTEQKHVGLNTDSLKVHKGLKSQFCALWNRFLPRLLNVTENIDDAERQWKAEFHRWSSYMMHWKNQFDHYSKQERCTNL
Chain of Amyloid-beta precursor protein (Homo sapiens) (P05067 whole entry): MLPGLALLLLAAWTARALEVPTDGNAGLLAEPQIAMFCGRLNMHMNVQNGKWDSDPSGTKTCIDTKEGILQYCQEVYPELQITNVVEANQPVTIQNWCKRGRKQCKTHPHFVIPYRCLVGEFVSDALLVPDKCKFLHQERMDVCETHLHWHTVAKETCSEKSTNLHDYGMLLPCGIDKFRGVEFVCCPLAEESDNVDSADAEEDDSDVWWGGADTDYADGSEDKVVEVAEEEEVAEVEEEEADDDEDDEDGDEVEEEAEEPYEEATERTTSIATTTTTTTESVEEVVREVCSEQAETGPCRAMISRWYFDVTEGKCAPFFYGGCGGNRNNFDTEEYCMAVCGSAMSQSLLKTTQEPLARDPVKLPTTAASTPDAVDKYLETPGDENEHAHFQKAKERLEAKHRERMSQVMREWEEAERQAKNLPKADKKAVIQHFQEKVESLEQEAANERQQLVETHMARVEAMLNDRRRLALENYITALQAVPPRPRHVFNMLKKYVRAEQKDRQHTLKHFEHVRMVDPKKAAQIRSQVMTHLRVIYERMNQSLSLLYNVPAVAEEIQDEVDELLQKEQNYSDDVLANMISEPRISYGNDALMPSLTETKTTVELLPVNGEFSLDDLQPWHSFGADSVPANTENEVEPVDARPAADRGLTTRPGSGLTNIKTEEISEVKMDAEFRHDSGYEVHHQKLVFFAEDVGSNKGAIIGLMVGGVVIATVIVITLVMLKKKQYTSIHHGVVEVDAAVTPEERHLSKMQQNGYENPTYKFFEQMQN

`COc1ccc2c(c1)[nH]c1cccc(CNC(C)C)c12` gave an IC50 (Acetylcholinesterase) of 50.8 µM, an IC50 (Cholinesterase) of 10.1 µM and a Ratio IC50 [1] of 5.03.

With `COc1cc(/C=C/C(=O)CC(=O)/C=C/c2ccc(O)c(OC)c2)ccc1O` the inhibition [2] was “inactive” and the inhibition [3] was “Dose-dependent effect”.

Work on `CC(C)NCc1cccc2oc3cc(O)ccc3c12` yielded an IC50 (Acetylcholinesterase) of 22.6 µM, an IC50 (Cholinesterase) of 18.4 µM and a Ratio IC50 [1] of 1.23.

— ChEMBL document CHEMBL3124940, “Design, synthesis and biological evaluation of D-ring opened galantamine analogs as multifunctional anti-Alzheimer agents” (Eur J Med Chem, 2014)
